HKDC1 inh: HKDC1 hexokinase inhibitors, primary screen, biochemical, fluorescence, uHTS; Q2TB90; recombinant HKDC1, G6PDH/diaphorase resazurin coupled fluorescence; inhibition, % at 20 µM; actives 0.16% (n = 340,000); AID 493160, 2011;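 active = inhibition above about 35% when tested at 20 µM, limit read from the data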;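 also: plate controls were DMSO wells with enzyme for no effect and DMSO wells lacking enzyme for full effect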
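Material: recombinant HKDC1 hexokinase; Amount: HKDC1 at 5 µg/mL; Medium: Tris pH 8.0 buffer with MgCl2, Tween-20, BSA, BME; Schedule: 90 min reaction incubation at room temperature, dark; Technique: coupled resazurin fluorescence, excitation 525 nm, emission 613 nm.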
PfG6PD inh: PfG6PD enzyme inhibitors, primary screen, biochemical, fluorescence intensity, uHTS | inhibition, % at 20 µM | actives 0.78% (n = 350,000) | glucose-6-phosphate dehydrogenase-6-phosphogluconolactonase (Plasmodium falciparum 3D7) | PfGluPho enzyme, NADPH resazurin-diaphorase fluorescence;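 active = inhibition reaching at least a set limit at 20 µM in the primary screen, cut at about 59% in these data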;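 also: 0% = DMSO wells with substrate and 100% = DMSO wells lacking glucose-6-phosphate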
Diaphorase inh: diaphorase inhibitors and chemical oxidizers, primary screen, counter-screen for diaphorase-coupled primary assays, biochemical, uHTS, resorufin fluorescence | AID 1217, 2008 | inhibition, % at 20 µM | actives 0.69% (n = 190,000) | diaphorase resazurin-to-resorufin fluorescence, NADH, 16 min; bacterial (C. kluyveri) enzyme, not human;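 active = primary screen inhibition at 20 µM above a set limit, cut at about 50% in these data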;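 also: plate controls were DMSO with full reaction for no effect and wells lacking NADH for full effect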
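Assay system – diaphorase enzyme from Clostridium kluyveri · Amount – diaphorase 0.14 U/mL (working solution) · Times – reaction incubation of 16 min at room temperature · Controls – No-NADH positive control and DMSO neutral control · Signal – resorufin fluorescence 544/590 nm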
G6PDH counter: L. mesenteroides G6PDH inhibitors, counter-screen for G6PDH-coupled screening assays, biochemical, Leuconostoc mesenteroides enzyme | glucose-6-phosphate dehydrogenase [Leuconostoc mesenteroides] | Purified L. mesenteroides G6PDH, diaphorase/resazurin coupled fluorescence, 45 min | inhibition, % at 5 µM | actives 0.12% (n = 200,000); in the data active = inhibition above about 50%
Diaph act CS: compounds boosting diaphorase resazurin reduction – biochemical, uHTS, resorufin fluorescence, counter-screen for diaphorase-coupled primary assays, primary screen | actives 0.005% (n = 190,000) | Diaphorase/resazurin coupled assay, 16 min; active compounds read high; 1 = vehicle wells, 0 = NADH-free wells | activation factor at 20 µM;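 active = diaphorase activity raised at least twofold by the compound at 20 µM; inactive = activation factor below 2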
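Assay system: Purified diaphorase enzyme from Clostridium kluyveri | Amount: Enzyme 0.07 U/mL final | Dosing: Compound 20 µM once, DMSO 1% | Timing: 16 min reaction at room temperature | Detection: Fluorescence, excitation 544 nm and emission 590 nm | Evaluation: Higher resorufin formation from activation or reduction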
The depositor's hits bear a star; . = not tested or not shown. The list is not random: actives were taken first. Their share in the collection is about 1.3%.

SMILES	HKDC1 inh	PfG6PD inh	Diaphorase inh	G6PDH counter	Diaph act CS
CN1C(=O)/C(=C/c2ccc(Cl)s2)C(=O)NC1=S	5.4	63.4*	.	.	.
Cc1ccsc1/C=C1\C(=O)NC(=S)N(C)C1=O	5.0	37.2	.	.	.
COc1ccc(C(=O)CC2(CC(=O)c3ccc(OC)cc3)C(=O)N(C)C(=O)N(C)C2=O)cc1	-2.4	-6.5	5.2	1.5	0.9
NC(=O)c1ccc(N=Nc2c(O)[nH]c(=O)[nH]c2=O)cc1	.	.	1.2	-10.5	1
Cc1ncoc1C(=O)NCC1=C(c2ccc(S(C)(=O)=O)cc2)C[C@@H]2CC[C@H]1N2CCOc1ccccc1	.	-14.8	.	.	.
c1ccc(-c2ccc(CN3Cc4ccccc4-n4nncc4C3)cc2)cc1	.	-9.1	.	.	.
CN(C)c1cccc2c(C#N)ccc(N(C)C)c12	1.8	8.1	72.1*	10.7	0.3
CCn1nc(-c2ccccc2)nc2c(=O)n(C)c(=O)nc1-2	-83.0	95.4*	-43.8	59.4*	1.4
CCc1c(C)nc(N)nc1N1N=C1SCC#N	-5.5	-1.9	10.6	0.2	0.9
O=C(N/N=C/c1c(O)n(C2CC2)c(=S)[nH]c1=O)c1ccccc1O	3.2	-37.3	65.7*	17.1	0.3
COc1ccc(-c2nc3ccccc3c(=O)n2-c2ccc(OC)cc2)cc1	-4.7	13.9	8.8	12.4	0.9
CN1CC[C@@]2(C)c3cc(O)ccc3N(C)C2O1 (some centres undefined)	16.4	64.4*	.	.	.
Cc1nc2ccccc2c(=O)n1-c1ccccc1[N+](=O)[O-]	-15.1	0.0	25.1	1.8	0.7
CC(=O)c1ccc2c(c1)C1C(Cl)C(Sc3ccccc3[N+](=O)[O-])CC1C(c1ccccc1[N+](=O)[O-])N2 (centres undefined)	15.6	59.4*	63.4*	10.2	0.4
C(=NC1CCCCC1)c1c[nH]c2ccccc12	-3.2	-4.7	.	.	.
CN1C(=O)N(C)C(=O)C2(Cc3c(ccc4ccccc34)N(C)C2)C1=O	25.7	37.4	66.8*	28.5	0.3
CCOC(=O)c1cccc(C2=C(CNC(=O)c3nccs3)[C@H]3CC[C@@H](C2)N3Cc2ccccc2)c1	.	1.9	.	.	.
CN(C)c1ccc(C2C3C=CC(C3)C2(C#N)C(=O)O)c(Br)c1 (centres undefined)	-5.4	-13.9	.	.	.
CC(=O)c1ccc2c(c1)C1C(Cl)C(Sc3ccccc3[N+](=O)[O-])CC1C(c1ccccc1)N2 (centres undefined)	9.3	33.6	21.1	-20.9	0.8
Oc1ccc(C[C@H]2NCCc3cc(O)c(O)cc32)cc1O	7.0	53.5	.	.	.
CC12C(C(=O)O)C1(c1ccccc1)C2C(=O)O (centres undefined)	2.9	-8.3	.	.	.
C[C@]12CC[C@@H](O)C[C@@H]1CC[C@@H]1[C@@H]2CC[C@]2(C)C(=O)[C@H](O)C[C@@H]12	.	4.6	.	.	.
CCc1c(C)nc(N)nc1N1N=C1SCC(=O)OC	-5.6	-4.8	77.4*	5.8	0.2
Oc1ccc(CC2CC3CCN2CC3)cc1O (centres undefined)	-1.9	-1.4	52.8*	40.1	0.5
COc1ccc(/C=C2\C(=O)NC(=S)N(C)C2=O)cc1C	36.4*	4.3	8.1	5.8	0.9
SMILES	HKDC1 inh	PfG6PD inh	Diaphorase inh	G6PDH counter	Diaph act CS
COc1c2c(cc3c1OCO3)CC[N+](C)=C2	-9.8	0.3	82.7*	9.9	0.2
O=c1[nH]c(O)c(/C=C2/C=CC(c3cc(Cl)ccc3Cl)=N2)c(=O)[nH]1	40.4*	7.9	.	.	.
Cc1nn(CCC#N)c2c1P(=S)(N1CCCC1)OC(c1ccc(F)cc1)=N2 (centres undefined)	-11.3	65.4*	16.9	15.5	0.8
Cc1nc2ccccc2c(=O)n1-c1ccc(Br)cc1[N+](=O)[O-]	14.0	-13.6	69.8*	9.0	0.3
COC(=O)C1=C(c2ccc(OC(F)(F)F)cc2)C[C@@H]2CC[C@H]1N2C(=O)NCCOc1ccccc1Cl	1.4	-3.5	.	.	.
O=C1C=CC(=O)C=C1	48.3*	53.8	.	.	.
O=c1[nH]c(O)c(N=Nc2cc([N+](=O)[O-])ccc2O)c(=O)[nH]1	9.2	-12.8	65.7*	41.5	0.3

Screening results from PubChem BioAssay.
